# KCNQ1 block – inhibitors of human KCNQ1 channel, primary screen, cell-based, thallium flux, high-throughput | Potassium voltage-gated channel subfamily KQT member 1 (Homo sapiens), P51787 | CHO-K1 KCNQ1, FluxOR thallium flux fluorescence; active compounds read high | B-score at 10 µM | 310,000 compounds, 1.3% hits | AID 2642, 2010;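 active = compounds whose thallium flux B-score, printed positive for inhibition, exceeds three library SD while starting fluorescence stays within three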;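 note: channel opened by potassium depolarization with thallium stimulus after 20 min compound exposure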
# Target sequence (P51787 whole entry, looked up): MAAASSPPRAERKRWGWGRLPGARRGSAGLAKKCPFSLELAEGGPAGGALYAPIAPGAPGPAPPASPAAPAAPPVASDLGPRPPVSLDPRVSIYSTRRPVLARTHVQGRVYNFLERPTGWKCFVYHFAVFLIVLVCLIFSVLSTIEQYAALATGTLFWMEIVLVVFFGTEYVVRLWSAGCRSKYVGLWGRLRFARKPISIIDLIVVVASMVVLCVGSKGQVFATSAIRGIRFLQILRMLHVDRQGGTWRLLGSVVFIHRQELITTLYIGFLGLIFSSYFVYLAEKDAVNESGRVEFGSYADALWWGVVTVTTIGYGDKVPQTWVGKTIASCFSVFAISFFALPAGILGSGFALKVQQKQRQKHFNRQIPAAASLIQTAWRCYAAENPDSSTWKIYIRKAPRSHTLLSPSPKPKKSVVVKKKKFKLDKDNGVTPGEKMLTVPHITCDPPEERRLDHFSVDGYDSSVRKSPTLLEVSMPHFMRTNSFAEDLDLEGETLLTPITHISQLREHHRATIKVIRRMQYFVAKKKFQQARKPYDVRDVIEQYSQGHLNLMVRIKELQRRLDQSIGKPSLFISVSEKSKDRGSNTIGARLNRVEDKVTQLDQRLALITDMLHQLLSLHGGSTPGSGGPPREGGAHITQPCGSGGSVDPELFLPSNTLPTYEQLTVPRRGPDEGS
# KCNK9 block – KCNK9 potassium channel inhibitors, primary screen, HEK293 cells, thallium flux; FluxOR thallium flux fluorescence; active compounds read low; B-score at 10 µM; 310,000 compounds, 1.2% hits;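 active = ratio B-score over 3 SD below the library mean, with starting fluorescence within 5 SD of its mean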;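 note: negative B-score means less thallium flux so channel inhibition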
# KCNK3 block – human KCNK3 channel inhibitors, primary screen, CHO cells, FluxOR thallium flux, B-score. FluxOR fluorescence; active compounds read low. 340,000 compounds, 0.84% hits. B-score at 10 µM. AID 602410, 2012;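 active = B-score under library mean minus 4 SD, starting fluorescence ratio at most library mean plus 5 SD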;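 note: more negative B-score means stronger inhibition of thallium flux through KCNK3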
# KCNQ1 act – potentiators or activators of KCNQ1 channel, primary screen, cell-based, thallium flux, high-throughput. B-score at 10 µM. AID 2648, 2010. 310,000 compounds, 0.35% hits. CHO-K1 KCNQ1, thallium flux FluxOR fluorescence; active compounds read high. Potassium voltage-gated channel subfamily KQT member 1 (Homo sapiens), P51787;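 active = fluorescence ratio B-score, a plate-corrected score, at least three library SD, with initial intensity B-score within 5 SD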
#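 Doses: Single concentration per compound, DMSO matched to controls | Test system: KCNQ1-transfected CHO-K1 cells | Timing: 90 min dye loading and 20 min compound exposure, both at room temperature | Measured by: Kinetic FluxOR thallium fluorescence, 10-s 1-Hz baseline, 110-s post-stimulus read | Medium: Assay buffer with matched DMSO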
# Cl transport mod – KCC2 cotransporter modulators, thallium flux, primary screen, cell-based, HEK293 KCC2, FluoZin-2 fluorescence, MLSMR; Solute carrier family 12 member 5 (Homo sapiens), Q9H2X9; KCC2 cells, thallium flux FluoZin-2 fluorescence; B-score of Tl+ flux slope (higher = more flux/activation; lower = inhibition) at 10 µM; 190,000 compounds, 2.2% hits;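 active = thallium flux slope and its plate-corrected score both differing from the plate sample mean at a set confidence after two filtering rounds, in either direction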;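 note: slope of fluorescence scaled to starting intensity during 10 to 20 s after thallium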
# hERG rescue – hERG rescue from dofetilide block, primary screen, cell-based, CHO-hERG, FluxOR thallium flux, dofetilide IC70 | Voltage-gated inwardly rectifying potassium channel KCNH2 (Homo sapiens), Q12809 | dofetilide IC70 present | activation (rescue from dofetilide block), less the hit threshold, % at 10 µM | 310,000 compounds, 0.51% hits | AID 1511, 2009;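 active = activation above the mean of controls blocked by dofetilide plus 5 SD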;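 note: thallium influx through hERG after potassium depolarization seen as dye fluorescence rise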
# KCNK9 block conf – KCNK9 potassium channel inhibitors, confirmation, HEK293 cells, thallium flux, duplicate | 4,900 compounds, 43% hits | shares compounds with KCNK9 block | inhibition, % at 10 µM | FluxOR thallium flux fluorescence;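 active = thallium signal inhibited by more than 5 SD of the compound-free buffer control wells, on both duplicate plates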;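 note: 0% = assay buffer control wells without compound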
# Kir21 sel – mouse Kir2.1 channel inhibition, confirmation, selectivity assay for KCNK9 modulator project, cell-based, HEK293, thallium flux; shares compounds with KCNK9 block; Kir2.1 cells, FluxOR thallium flux fluorescence; inhibition, % at 10 µM; 4,900 compounds, 4% hits; AID 492993, 2010;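 active = thallium signal drop more than 5 SD beyond the mean of the no-compound control wells, seen in both duplicate plates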;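 note: signal is fluorescence rise after thallium addition divided by baseline fluorescence; plate controls were assay buffer only for no effect and full block by chlorpromazine control for full effect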
# KCNK9 uninduced – thallium flux in non-induced HEK293 cells, confirmation, counter-screen for KCNK9 inhibitor project, cell-based, second counter screen, non-induced KCNK9-HEK293; shares compounds with KCNK9 block; FluxOR thallium flux; inhibition, % at 10 µM; 4,900 compounds, 40% hits; AID 492997, 2010;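 active = thallium signal drop beyond 5 SD of the untreated control mean, on both duplicate plates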;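 note: plate controls were buffer only IC0 wells for no effect and SID17386958 at its maximal inhibitory level for full effect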
# Starred values were filed as active, the others as inactive; i = inactive; . = not tested or not shown. Rows were chosen to be rich in hits. Some 4.1% of all compounds tested hit in one or more screens of this group.
SMILES,KCNQ1 block,KCNK9 block,KCNK3 block,KCNQ1 act,Cl transport mod,hERG rescue,KCNK9 block conf,Kir21 sel,KCNK9 uninduced
O=C(/C=C/c1ccccc1[N+](=O)[O-])N1CCc2ccccc2C1,i,i,i,i,.,-4.5,.,.,.
O=C(Cn1nnc(-c2cccc(C(F)(F)F)c2)n1)NC(=O)NCc1ccco1,i,i,i,i,-0.782,-5.9,.,.,.
O=C(CCc1ccc(O)cc1)c1c(O)cc(O)cc1O,i,i,i,i,-1.4,-33.4,.,.,.
CCn1c(N2CCN(S(=O)(=O)c3ccc(Cl)cc3)CC2)nc2ccccc21,i,i,i,i,-1.39,5.8*,i,i,i
C[N+](C)(C)CC/C=C1/c2ccccc2CSc2ccccc21,i,i,i,i,-0.0272,-4.6,.,.,.
CCn1c(=O)c2ccccc2n2c(SCC(=O)N3CCc4ccccc4C3)nnc12,i,i,i,i,.,-8.4,.,.,.
COc1ccc(C(=O)NCc2ccc(N3CCN(C(=O)OC(C)(C)C)CC3)cc2)cc1,i,i,i,i,0.412,1.4,i,i,i
Cc1ccccc1N1CCN(S(=O)(=O)c2cccs2)CC1,i,i,i,i,.,-8.9,.,.,.
Cn1c2ccsc2c2ncn(Cc3ccc(F)cc3)c(=O)c21,.,.,i,.,.,.,.,.,.
C#Cc1ccc(CN2CCCC(C(=O)Nc3ccccc3Oc3cccnc3)C2)cc1 (stereo not drawn),i,i,i,i,.,-11.5,.,.,.
CCSCCOC(=O)C1=C(C)NC(=O)NC1c1cc(OC)ccc1OC (stereo not drawn),i,i,i,i,.,-6.3,.,.,.
CC1CCN(C(=S)NC(=O)c2ccc(F)cc2)CC1,.,.,i,.,.,.,.,.,.
Cc1ccc(/C=C/C(=O)N2CCC(Cc3ccccc3)CC2)cc1,i,i,i,i,-3.39,-14.0,i,i,25.5%*
O=C(CSc1c(Cl)cccc1Cl)N1CCC(c2nc3ccccc3s2)CC1,i,i,i,i,-1.09,-6.1,.,.,.
Cc1noc(C)c1CSCC(=O)N(C)CC(=O)Nc1ccc(Cl)c(C(F)(F)F)c1,i,-10.3*,i,i,.,-14.7,51.5%*,i,24.0%*
O=C1COc2ccc(C(=O)COC(=O)COc3ccccc3[N+](=O)[O-])cc2N1,i,i,i,i,-0.675,-7.0,.,.,.
COc1ccc(CN2CCCC(C(=O)c3ccc(Cl)cc3)C2)cc1Cn1cccn1 (stereo not drawn),i,i,i,i,.,-22.9,i,i,i
COc1cc(CNCCc2ccccc2F)ccc1OCC(=O)N1CCCCC1,i,i,i,i,0.872,0.8,.,.,.
COC(=O)c1cc(=O)n(Cc2cccs2)c(=Nc2ccc(F)cc2)s1,i,i,i,i,-0.0208,-6.8,.,.,.
Cc1ccc(-c2cc(-c3n[nH]c(=S)o3)c3ccccc3n2)cc1,i,i,i,15*,16.9*,11.5*,i,i,i
O=C(NN1C(=O)/C(=C/c2cc([N+](=O)[O-])ccc2O)SC1=S)c1ccccc1O,i,i,.,i,.,-22.4,.,.,.
Cc1ccc(C(=O)OCC(=O)NC2CCCCC2)o1,i,i,i,i,.,-5.5,.,.,.
COc1ccc(CNc2nc3ccccc3n2Cc2ccc(C)cc2)cc1OC,i,-8.48*,i,i,0.152,-15.1,28.0%*,i,i
CN(Cc1cnccn1)Cc1cn(Cc2ccccc2)nc1-c1ccc2c(c1)OCO2,i,i,i,i,.,-16.4,i,i,i
O=C(Nc1cc(Sc2nc3ccccc3s2)cc([N+](=O)[O-])c1)c1ccccc1F,i,-9.03*,i,i,-0.848,-20.4,32.0%*,i,30.5%*
SMILES,KCNQ1 block,KCNK9 block,KCNK3 block,KCNQ1 act,Cl transport mod,hERG rescue,KCNK9 block conf,Kir21 sel,KCNK9 uninduced
COc1ccc(CC(=O)Nc2cccc(-c3nnc(-c4ccco4)o3)c2)cc1,i,i,i,i,-0.284,1.2,.,.,.
Cc1ccc(CSc2nc3ccsc3c(=O)n2Cc2ccccn2)cc1,i,-14*,i,i,-0.198,-8.3,79.0%*,i,44.0%*
CC(=NC1CC1)c1c(-c2ccccc2)[nH]n(-c2nc3ccccc3s2)c1=O,i,i,i,i,-0.133,-3.7,.,.,.
Fc1ccc(-c2nnc(-n3nnc4ccccc43)c3ccccc23)cc1,i,i,i,i,0.843,-12.4,.,.,.
COc1cccc(C(=O)N2CCCC(Nc3ccc(C)c(C)c3)C2)c1 (stereo not drawn),i,i,i,i,.,-7.2,i,i,i
CC1CC(C)CN(S(=O)(=O)c2ccc(Oc3ccc([N+](=O)[O-])cc3)cc2)C1 (stereo not drawn),i,i,i,i,0.718,-8.5,i,i,i
COc1ccc(-n2nc(C(=O)NCC(=O)N3CC(C)CC(C)C3)c3ccccc3c2=O)cc1OC (stereo not drawn),i,i,i,i,.,-15.8,.,.,.
CCOC(=O)COc1ccccc1C1Nc2ccccc2C(=O)N1c1cccc(Cl)c1 (stereo not drawn),i,-14*,-10.5*,i,0.0092,-1.0,62.5%*,i,34.5%*
